Measured values from PMC5458759 (Genes & Development, 2017).
Each block holds one molecule with its values, some of them ahead of it.

How the values were obtained:
[1] = system: ER^LRR; assay: Pull-down assay with 6xHis-tagged ER^LRR; format: binding, Arabidopsis; conditions: Ni resin, SDS-PAGE, Coomassie blue; without TMM^LRR
In short: (§1)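 Purified C-terminal 6xHis-tagged receptor LRR, from High Five cells, was mixed with excess EPF-family peptide and Ni resin for 30 min on ice. The resin was washed four times in 25 mM Tris pH 8.0, 250 mM NaCl, 15 mM imidazole, then heated 5 min at 100°C in SDS loading buffer. Bound protein was detected by SDS-PAGE with Coomassie staining.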

[2] = system: ERL1^LRR; assay: Pull-down assay with 6xHis-tagged ERL1^LRR; format: binding, Arabidopsis; conditions: Ni resin, SDS-PAGE, Coomassie blue; without TMM^LRR
In short: as §1

[3] = system: ERL2^LRR; assay: Pull-down assay with 6xHis-tagged ERL2^LRR; format: binding, Arabidopsis; conditions: Ni resin, SDS-PAGE, Coomassie blue; without TMM^LRR
In short: as §1

[4] = system: ER^LRR; assay: Gel filtration assay with ER^LRR; format: binding, Arabidopsis; conditions: 10 mM Bis-Tris pH 6.0, 100 mM NaCl; incubated 30 min at 4°C
In short: (§2)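 LRR ectodomains were expressed in High Five insect cells by baculovirus at 22°C; for complexes, the ERf and TMM viruses were added together. Protein was purified from the supernatant by Ni-NTA and then size exclusion. Receptor and EPF-family peptide were mixed, held 30 min at 4°C, then run on Superdex 200 in 10 mM Bis-Tris pH 6.0, 100 mM NaCl. Fractions were analysed by SDS-PAGE with Coomassie staining.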

[5] = system: ERL1^LRR; assay: Gel filtration assay with ERL1^LRR; format: binding, Arabidopsis; conditions: 10 mM Bis-Tris pH 6.0, 100 mM NaCl; incubated 30 min at 4°C
In short: as §2

[6] = system: ERL2^LRR; assay: Gel filtration assay with ERL2^LRR; format: binding, Arabidopsis; conditions: 10 mM Bis-Tris pH 6.0, 100 mM NaCl; incubated 30 min at 4°C
In short: as §2

[7] = system: ERL1^LRR; assay: Biochemical assay of EPFL8 interaction; format: binding, Arabidopsis; conditions: Supplemental Fig. S11
[8] = system: ERL1^LRR–TMM^LRR complex; assay: Gel filtration assay with ERL1^LRR–TMM^LRR complex; format: binding, Arabidopsis; conditions: 10 mM Bis-Tris pH 6.0, 100 mM NaCl; incubated 30 min at 4°C
In short: as §2

[9] = system: ER^LRR–TMM^LRR complex; assay: Ligand competition assay, ER^LRR–TMM^LRR; format: binding, Arabidopsis; conditions: 10 µM EPF2-6xHis or EPF1-6xHis, increasing concentrations of EPFL9, 1 h at 4°C
In short: (§3)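 The ERf–TMM LRR complex was coexpressed in High Five cells and purified by Ni-NTA and gel filtration. It was incubated with 10 µM His-tagged EPF peptide, with or without varying concentrations of competing peptide, for 1 h at 4°C with gentle agitation. The mixture was then passed over Ni beads and washed four times. Eluate was boiled 5 min at 100°C in SDS loading buffer and read by SDS-PAGE with Coomassie staining.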

[10] = system: ERL1^LRR–TMM^LRR complex; assay: Ligand competition assay, ERL1^LRR–TMM^LRR; format: binding, Arabidopsis; conditions: 10 µM EPF2-6xHis or EPF1-6xHis, increasing concentrations of EPFL9, 1 h at 4°C
In short: as §3

[11] = target: T1, ERL1^LRR–TMM^LRR complex (Arabidopsis thaliana, UniProt C0LGW6;Q9SSD1); assay: ITC
T1 sequence 1: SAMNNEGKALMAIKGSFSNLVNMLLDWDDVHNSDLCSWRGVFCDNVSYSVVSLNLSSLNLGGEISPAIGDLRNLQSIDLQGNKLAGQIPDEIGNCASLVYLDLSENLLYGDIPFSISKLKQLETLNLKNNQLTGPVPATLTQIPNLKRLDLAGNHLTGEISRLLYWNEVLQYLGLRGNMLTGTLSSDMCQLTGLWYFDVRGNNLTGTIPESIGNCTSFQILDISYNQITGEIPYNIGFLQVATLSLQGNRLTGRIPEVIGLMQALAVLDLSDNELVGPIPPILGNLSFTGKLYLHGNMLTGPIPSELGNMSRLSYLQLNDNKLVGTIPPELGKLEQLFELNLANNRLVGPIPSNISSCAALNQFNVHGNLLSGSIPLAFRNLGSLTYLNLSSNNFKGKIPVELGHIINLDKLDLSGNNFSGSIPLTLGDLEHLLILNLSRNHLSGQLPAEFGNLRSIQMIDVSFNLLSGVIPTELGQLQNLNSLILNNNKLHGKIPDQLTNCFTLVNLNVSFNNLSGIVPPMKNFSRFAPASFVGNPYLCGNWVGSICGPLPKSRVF
T1 sequence 2: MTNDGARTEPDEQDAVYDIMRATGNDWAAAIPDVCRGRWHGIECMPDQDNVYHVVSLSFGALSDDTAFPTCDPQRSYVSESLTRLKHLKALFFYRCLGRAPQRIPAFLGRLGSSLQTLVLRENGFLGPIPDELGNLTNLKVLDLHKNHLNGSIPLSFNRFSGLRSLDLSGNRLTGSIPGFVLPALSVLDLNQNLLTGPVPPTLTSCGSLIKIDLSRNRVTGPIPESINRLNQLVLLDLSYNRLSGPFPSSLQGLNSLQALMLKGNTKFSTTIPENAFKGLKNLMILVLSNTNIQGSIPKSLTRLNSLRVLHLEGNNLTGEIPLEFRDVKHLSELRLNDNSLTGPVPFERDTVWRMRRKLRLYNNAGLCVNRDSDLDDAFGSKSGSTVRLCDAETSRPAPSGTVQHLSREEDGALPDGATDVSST

[12] = target: T2, ER^LRR, extracellular LRR domain of ERECTA (ER) (Arabidopsis thaliana, UniProt Q42371 24-580); assay: pull-down
T2 sequence: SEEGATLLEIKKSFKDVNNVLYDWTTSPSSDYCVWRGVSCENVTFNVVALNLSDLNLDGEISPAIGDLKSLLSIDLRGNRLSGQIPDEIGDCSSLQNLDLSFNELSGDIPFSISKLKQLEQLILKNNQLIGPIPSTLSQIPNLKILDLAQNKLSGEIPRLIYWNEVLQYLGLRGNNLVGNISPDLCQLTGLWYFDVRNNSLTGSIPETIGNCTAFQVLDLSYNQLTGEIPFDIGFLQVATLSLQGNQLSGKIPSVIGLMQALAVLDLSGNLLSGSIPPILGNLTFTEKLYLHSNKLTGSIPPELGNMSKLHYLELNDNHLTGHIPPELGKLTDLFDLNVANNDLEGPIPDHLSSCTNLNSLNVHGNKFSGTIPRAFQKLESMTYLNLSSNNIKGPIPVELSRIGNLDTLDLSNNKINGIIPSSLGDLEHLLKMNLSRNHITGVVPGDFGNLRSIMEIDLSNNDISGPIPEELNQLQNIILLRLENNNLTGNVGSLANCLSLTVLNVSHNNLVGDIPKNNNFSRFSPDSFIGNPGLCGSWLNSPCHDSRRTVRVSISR

[13] = target: T3, ERL1^LRR, extracellular LRR domain of ER-LIKE1 (ERL1) (Arabidopsis thaliana, UniProt C0LGW6 24-580); assay: pull-down
T3 sequence: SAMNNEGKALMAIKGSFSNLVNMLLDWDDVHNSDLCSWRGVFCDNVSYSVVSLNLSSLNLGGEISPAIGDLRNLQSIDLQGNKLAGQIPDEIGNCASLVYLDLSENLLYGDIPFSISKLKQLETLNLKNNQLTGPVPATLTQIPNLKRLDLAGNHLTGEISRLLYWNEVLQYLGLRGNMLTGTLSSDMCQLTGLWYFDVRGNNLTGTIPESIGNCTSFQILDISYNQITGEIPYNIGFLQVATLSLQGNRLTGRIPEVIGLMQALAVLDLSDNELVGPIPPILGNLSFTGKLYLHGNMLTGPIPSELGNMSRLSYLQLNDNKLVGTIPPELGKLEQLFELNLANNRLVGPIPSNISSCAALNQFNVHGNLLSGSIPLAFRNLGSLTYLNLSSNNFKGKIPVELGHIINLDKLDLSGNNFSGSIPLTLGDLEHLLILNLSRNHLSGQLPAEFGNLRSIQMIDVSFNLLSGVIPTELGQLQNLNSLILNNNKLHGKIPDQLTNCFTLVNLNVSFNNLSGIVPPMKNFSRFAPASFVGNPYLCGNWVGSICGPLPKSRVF

[14] = target: T4, ERL2^LRR, extracellular LRR domain of ERL2 (Arabidopsis thaliana, UniProt Q6XAT2 28-580); assay: pull-down
T4 sequence: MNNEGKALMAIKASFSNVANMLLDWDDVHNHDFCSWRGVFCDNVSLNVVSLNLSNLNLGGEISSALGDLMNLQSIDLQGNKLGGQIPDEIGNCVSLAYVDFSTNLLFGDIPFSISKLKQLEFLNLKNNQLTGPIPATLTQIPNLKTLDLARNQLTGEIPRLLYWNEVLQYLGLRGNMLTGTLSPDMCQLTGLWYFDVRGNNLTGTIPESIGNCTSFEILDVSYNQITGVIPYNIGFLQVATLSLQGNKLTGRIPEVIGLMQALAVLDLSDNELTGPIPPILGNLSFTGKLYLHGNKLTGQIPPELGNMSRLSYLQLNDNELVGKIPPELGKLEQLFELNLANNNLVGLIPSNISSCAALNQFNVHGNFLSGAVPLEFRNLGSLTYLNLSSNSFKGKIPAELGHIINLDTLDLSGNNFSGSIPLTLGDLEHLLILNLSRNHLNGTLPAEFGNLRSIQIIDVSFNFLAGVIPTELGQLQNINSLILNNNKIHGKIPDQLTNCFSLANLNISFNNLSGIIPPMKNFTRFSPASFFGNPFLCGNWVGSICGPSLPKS

[15] = target: T5, ER^LRR–TMM^LRR complex (Arabidopsis thaliana, UniProt Q42371;Q9SSD1); assay: pull-down
T5 sequence 1: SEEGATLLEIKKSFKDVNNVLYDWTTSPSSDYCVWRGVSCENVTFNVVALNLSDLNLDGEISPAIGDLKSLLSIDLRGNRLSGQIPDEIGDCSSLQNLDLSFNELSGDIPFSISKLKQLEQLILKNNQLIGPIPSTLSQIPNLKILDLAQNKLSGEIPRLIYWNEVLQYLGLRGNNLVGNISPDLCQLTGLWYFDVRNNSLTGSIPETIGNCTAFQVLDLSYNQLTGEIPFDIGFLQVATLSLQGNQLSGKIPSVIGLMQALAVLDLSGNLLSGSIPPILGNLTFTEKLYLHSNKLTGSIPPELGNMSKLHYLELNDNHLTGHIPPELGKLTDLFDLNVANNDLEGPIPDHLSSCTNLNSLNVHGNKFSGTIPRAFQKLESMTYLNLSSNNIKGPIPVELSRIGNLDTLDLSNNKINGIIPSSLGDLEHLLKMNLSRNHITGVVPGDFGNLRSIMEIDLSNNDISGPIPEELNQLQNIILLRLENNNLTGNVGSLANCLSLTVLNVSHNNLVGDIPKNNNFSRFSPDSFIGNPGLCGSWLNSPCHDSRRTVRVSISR
T5 sequence 2: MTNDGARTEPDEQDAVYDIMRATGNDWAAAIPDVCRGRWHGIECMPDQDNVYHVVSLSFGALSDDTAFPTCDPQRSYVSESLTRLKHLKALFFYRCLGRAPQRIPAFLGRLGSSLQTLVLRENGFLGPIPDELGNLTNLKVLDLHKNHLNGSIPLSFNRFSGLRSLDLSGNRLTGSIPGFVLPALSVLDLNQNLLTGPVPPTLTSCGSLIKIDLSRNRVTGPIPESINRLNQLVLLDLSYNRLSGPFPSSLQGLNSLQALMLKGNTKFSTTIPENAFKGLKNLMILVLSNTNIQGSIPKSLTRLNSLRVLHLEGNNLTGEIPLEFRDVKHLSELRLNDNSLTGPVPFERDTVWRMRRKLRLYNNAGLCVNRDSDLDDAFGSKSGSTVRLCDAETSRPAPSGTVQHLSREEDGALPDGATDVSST

[16] = target: T3, ERL1^LRR, extracellular LRR domain of …; assay: ITC

Molecule: EPFL4: EPF family growth regulatory peptide, residues 59–109 (PGSSPPTCRSKCGKCQPCKPVHVPIQPGLSMPLEYYPEAWRCKCGNKLFMP)
interaction with ER^LRR in pull-down [1]: interacted strongly | interaction with ERL1^LRR in pull-down [2]: interacted strongly | interaction with ERL2^LRR in pull-down [3]: interacted strongly | interaction with ER^LRR alone in gel filtration [4]: interacted strongly | interaction with ERL1^LRR alone in gel filtration [5]: interacted strongly | interaction with ERL2^LRR alone in gel filtration [6]: interacted strongly

Molecule: EPFL8: EPF family peptide, residues 46–99 (MGSEPPVCATKCRNCKPCLPYLFDIRGAHDDDDDSEPYYPVKWICRCRDRVFEP)
interaction with ERL1^LRR in the absence of TMM^LRR [7]: interacted

Molecule: EPFL9: EPF family peptide, residues 58–102, promotes stomatal development (IGSTAPTCTYNECRGCRYKCRAEQVPVEGNDPINSAYHYRCVCHR)
interaction with ERL1^LRR alone in gel filtration [5]: weak interaction | interaction with ERL1^LRR–TMM^LRR in gel filtration (comigration) [8]: much more EPFL9 was shifted to a higher-molecular-weight species and comigrated with the complex | competition: amount of ER^LRR–TMM^LRR pulled down by EPF2 or EPF1 [9]: gradually decreased the amount | competition: amount of ERL1^LRR–TMM^LRR pulled down by EPF2 or EPF1 [10]: gradually decreased the amount

binding result [11]: binds | binding result [12]: binds | binding result [13]: binds | binding result [14]: binds
B1: EPFL6 (CHALLAH, CHAL) peptide, residues 106–156 (peptide)
chain: LGSSPPRCSSKCGRCTPCKPVHVPVPPGTPVTAEYYPEAWRCKCGNKLYMP

binding result [15]: binds | fold lower affinity than for ERL1^LRR–TMM^LRR [16]: ~10 fold | Kd [11]: 4 µM
B2: EPFL9 (STOMAGEN) peptide, residues 58–102 (peptide)
chain: IGSTAPTCTYNECRGCRYKCRAEQVPVEGNDPINSAYHYRCVCHR
